Results published in ChEMBL document CHEMBL1146216, “Synthesis and biological activity of a gemcitabine phosphoramidate prodrug” (J Med Chem, 2007).

Experiments:
[1] = tested on: A2780; test: Growth inhibition of A2780 cells by SRB assay in presence of dipyridamole; type: functional, cell-based; settings: Homo sapiens
How it was run: (§1)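 SRB growth assay run with the nucleoside transport inhibitor dipyridamole at 1 µM final. Cells were seeded at 5000/well and exposed to a range of drug concentrations for 72 h at 37 °C, 5% CO2. Media: DMEM for A2780 and the dCK-deficient AG6000; RPMI for A549, H292 and H460; each with 10% FCS and 20 mM HEPES. Relative growth was calculated against ODzero and untreated controls.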

[2] = tested on: SW1573; test: Growth inhibition of SW1573 cells by SRB assay in presence of dipyridamole; type: functional, cell-based; settings: Homo sapiens
How it was run: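 SW1573 cells cultured in DMEM, 10% FCS, 20 mM HEPES, 37 °C, 5% CO2. Plated at 5000 cells/well and given graded drug concentrations with the nucleoside transport inhibitor dipyridamole at 1 µM final, for 72 h. SRB read-out at OD 540 or 492 nm. Growth is expressed relative to time-zero and untreated wells.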

[3] = tested on: NCI-H460; test: Growth inhibition of H460 cells by SRB assay; type: functional, cell-based; settings: Homo sapiens
How it was run: (§2)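 Cells seeded at 5000/well and exposed to a range of drug concentrations for 72 h at 37 °C, 5% CO2, then read by SRB. A2780 and its dCK-deficient variant AG6000 were grown in DMEM; A549, H292 and H460 in RPMI; both media had 10% FCS and 20 mM HEPES. OD was read at 540 or 492 nm. Relative growth = (ODtreated − ODzero)/(ODcontrol − ODzero) × 100%, with ODzero taken at drug addition.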

[4] = tested on: A549; test: Growth inhibition of A549 cells by SRB assay in presence of dipyridamole; type: functional, cell-based; settings: Homo sapiens; how it was run: as §1
[5] = tested on: A549; test: Growth inhibition of A549 cells by SRB assay; type: functional, cell-based; settings: Homo sapiens; how it was run: as §2
[6] = tested on: A2780; test: Growth inhibition of A2780 cells by SRB assay; type: functional, cell-based; settings: Homo sapiens; how it was run: as §2
[7] = tested on: CCRF-CEM; test: Growth inhibition of CEM cells by MTT assay in presence of dipyridamole; settings: Homo sapiens
[8] = Growth inhibition of AG6000 cells by SRB assay in presence of dipyridamole; type: functional, cell-based; settings: Homo sapiens; how it was run: as §1
[9] = Growth inhibition of AG6000 cells by SRB assay; type: functional, cell-based; settings: Homo sapiens; how it was run: as §2
[10] = tested on: CCRF-CEM; test: Growth inhibition of CEM cells by MTT assay; settings: Homo sapiens
[11] = tested on: SW1573; test: Growth inhibition of SW1573 cells by SRB assay; type: functional, cell-based; settings: Homo sapiens
How it was run: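 SW1573 NSCLC cells grown in DMEM with 10% FCS and 20 mM HEPES at 37 °C, 5% CO2. Seeded at 5000 cells/well and exposed to a range of drug concentrations for 72 h, then SRB assay. OD read at 540 or 492 nm. Relative growth = (ODtreated − ODzero)/(ODcontrol − ODzero) × 100%, with ODzero taken at drug addition.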

[12] = tested on: NCI-H460; test: Growth inhibition of H460 cells by SRB assay in presence of dipyridamole; type: functional, cell-based; settings: Homo sapiens; how it was run: as §1
[13] = Growth inhibition of H292 cells by SRB assay; type: functional, cell-based; settings: Homo sapiens, NCI-H292; how it was run: as §2
[14] = tested on: CCRF-CEM; test: Growth inhibition of dCK deficient CEM cells by MTT assay; settings: Homo sapiens
[15] = Growth inhibition of H292 cells by SRB assay in presence of dipyridamole; type: functional, cell-based; settings: Homo sapiens, NCI-H292; how it was run: as §1
[16] = tested on: CCRF-CEM; test: Growth inhibition of dCK deficient CEM cells by MTT assay in presence of dipyridamole; settings: Homo sapiens

IC50 [1]: 0.015 µM | IC50 [2]: 0.275 µM | IC50 [3]: 0.01 µM | IC50 [4]: 0.225 µM | IC50 [5]: 0.014 µM | IC50 [6]: 0.0015 µM | IC50 [7]: 1 µM | IC50 [10]: 0.13 µM | IC50 [11]: 0.016 µM | IC50 [12]: 0.103 µM | IC50 [14]: 50 µM | IC50 [16]: 100 µM
SMILES: Nc1ccn([C@@H]2O[C@H](CO)[C@@H](O)C2(F)F)c(=O)n1 [GEMCITABINE]
IC50 [8]: 20 µM | IC50 [9]: 20 µM | IC50 [13]: 0.013 µM | IC50 [15]: 0.21 µM
